Biological target: Cystic fibrosis transmembrane conductance regulator (Homo sapiens, UniProt P13569, F508DEL)
Test: Correction of defective trafficking of human deltaF508 mutant CFTR protein expressed in FRT epithelial cells coexpressing YFP-H148Q/I152L protein assessed as iodide influx for 16 to 20 hrs by fluorescence assay
Assay type: cell-based, Epithelial cell
Conditions: read-out: IC50 (the source's name)
How it was run: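 FRT cells stably coexpressing human ΔF508-CFTR and YFP-H148Q/I152L, grown 24 h at 37 °C (5% CO2), then exposed 16–20 h to compound at various concentrations; DMSO vehicle negative control and a bithiazole benzamide positive control. Washed, 20 min in PBS with forskolin 20 μM plus genistein 50 μM. YFP fluorescence (ex 500/em 535 nm) read 2 s baseline, then 12 s after iodide-substituted PBS addition. Influx rate came from exponential fit of final 11.5 s, extrapolated initial slope, normalized to background-subtracted initial fluorescence. EC50/Vmax came from four-parameter logistic fit.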

Chain of Cystic fibrosis transmembrane conductance regulator (P13569 as listed by the source): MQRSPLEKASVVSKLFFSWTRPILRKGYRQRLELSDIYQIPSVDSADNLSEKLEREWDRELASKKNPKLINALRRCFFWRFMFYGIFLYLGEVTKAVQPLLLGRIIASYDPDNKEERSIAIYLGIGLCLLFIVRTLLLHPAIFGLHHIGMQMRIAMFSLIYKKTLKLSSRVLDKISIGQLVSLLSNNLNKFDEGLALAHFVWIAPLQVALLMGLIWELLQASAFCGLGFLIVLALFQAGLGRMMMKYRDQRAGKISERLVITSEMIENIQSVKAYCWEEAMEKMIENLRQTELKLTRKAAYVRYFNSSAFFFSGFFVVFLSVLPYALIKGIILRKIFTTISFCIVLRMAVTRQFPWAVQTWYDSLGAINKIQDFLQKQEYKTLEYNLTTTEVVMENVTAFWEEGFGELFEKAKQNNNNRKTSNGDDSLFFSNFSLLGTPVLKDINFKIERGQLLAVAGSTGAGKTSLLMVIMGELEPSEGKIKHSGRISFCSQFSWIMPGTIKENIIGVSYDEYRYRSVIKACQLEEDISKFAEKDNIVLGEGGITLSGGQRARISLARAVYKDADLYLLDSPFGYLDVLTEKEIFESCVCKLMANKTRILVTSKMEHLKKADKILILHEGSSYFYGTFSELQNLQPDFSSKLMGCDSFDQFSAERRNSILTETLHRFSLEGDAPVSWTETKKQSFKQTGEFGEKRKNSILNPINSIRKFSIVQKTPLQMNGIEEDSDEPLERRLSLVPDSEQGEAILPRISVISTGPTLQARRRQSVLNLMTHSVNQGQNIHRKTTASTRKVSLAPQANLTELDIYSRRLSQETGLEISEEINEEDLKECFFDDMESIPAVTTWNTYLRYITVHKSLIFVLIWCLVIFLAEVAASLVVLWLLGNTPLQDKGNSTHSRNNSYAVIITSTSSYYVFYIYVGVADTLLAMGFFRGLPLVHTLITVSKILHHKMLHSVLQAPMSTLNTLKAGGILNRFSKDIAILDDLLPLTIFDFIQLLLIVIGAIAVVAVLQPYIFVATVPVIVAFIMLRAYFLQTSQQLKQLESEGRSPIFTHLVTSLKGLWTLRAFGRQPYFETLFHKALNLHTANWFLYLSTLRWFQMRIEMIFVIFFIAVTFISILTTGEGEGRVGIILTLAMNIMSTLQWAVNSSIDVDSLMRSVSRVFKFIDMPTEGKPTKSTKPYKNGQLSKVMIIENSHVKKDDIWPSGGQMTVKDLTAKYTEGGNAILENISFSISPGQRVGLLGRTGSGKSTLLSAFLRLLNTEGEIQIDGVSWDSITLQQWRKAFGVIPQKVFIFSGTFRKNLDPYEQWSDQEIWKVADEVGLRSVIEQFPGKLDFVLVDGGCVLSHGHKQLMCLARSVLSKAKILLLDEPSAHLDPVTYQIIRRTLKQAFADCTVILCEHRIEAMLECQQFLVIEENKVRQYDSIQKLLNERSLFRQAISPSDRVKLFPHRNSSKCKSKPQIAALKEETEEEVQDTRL

EC50 [µM] | Structure (SMILES)
6 | COc1ccc(Cl)cc1Nc1nc(-c2sc(NC(=O)c3ccccc3)nc2C)cs1
11 | COc1ccc(Cl)cc1Nc1nc2c(s1)CCCc1nc(N)sc1-2
8.9 | COc1ccc(Cl)cc1Nc1nc2c(s1)CCCc1nc(NC(=O)C3CC3)sc1-2
5.8 | COc1ccc(Cl)cc1Nc1nc2c(s1)CCCc1nc(NC(=O)C(C)C)sc1-2
6.6 | CCC(C)C(=O)Nc1nc2c(s1)-c1nc(Nc3cc(Cl)ccc3OC)sc1CCC2 (stereo not drawn)
8.8 | COC(=O)CCC(=O)Nc1nc2c(s1)-c1nc(Nc3cc(Cl)ccc3OC)sc1CCC2
4.8 | COc1ccc(Cl)cc1Nc1nc2c(s1)CCCc1nc(NC(=O)c3ccno3)sc1-2
9.2 | COc1ccc(Cl)cc1Nc1nc2c(s1)CCCCc1nc(N)sc1-2
4.1 | COc1ccc(Cl)cc1Nc1nc2c(s1)CCCCc1nc(NC(=O)C(C)(C)C)sc1-2
4.5 | COc1ccc(Cl)cc1Nc1nc2c(s1)CCCCc1nc(NC(=O)C3CC3)sc1-2
8.7 | COc1ccc(Cl)cc1Nc1nc2c(s1)CCCCc1nc(NC(=O)C(C)C)sc1-2
2.9 | CCC(C)C(=O)Nc1nc2c(s1)-c1nc(Nc3cc(Cl)ccc3OC)sc1CCCC2 (stereo not drawn)
8.3 | COC(=O)CCC(=O)Nc1nc2c(s1)-c1nc(Nc3cc(Cl)ccc3OC)sc1CCCC2
6.6 | COc1ccc(Cl)cc1Nc1nc2c(s1)CCCCc1nc(NC(=O)c3ccno3)sc1-2
6.9 | CN(C)c1ccc(Cl)cc1Nc1nc2c(s1)CCCc1nc(NC(=O)C(C)(C)C)sc1-2
7.2 | Cc1cccnc1Nc1nc2c(s1)CCCc1nc(NC(=O)C(C)(C)C)sc1-2
2.2 | CN(C)c1cccc(Nc2nc3c(s2)CCCc2nc(NC(=O)C(C)(C)C)sc2-3)c1
3.6 | COc1ccc([N+](=O)[O-])cc1Nc1nc2c(s1)CCCc1nc(NC(=O)C(C)(C)C)sc1-2
2.1 | CN(C)c1ccc(Cl)cc1Nc1nc2c(s1)CCCCc1nc(NC(=O)C(C)(C)C)sc1-2
5.2 | Cc1cccnc1Nc1nc2c(s1)CCCCc1nc(NC(=O)C(C)(C)C)sc1-2
5.2 | CN(C)c1cccc(Nc2nc3c(s2)CCCCc2nc(NC(=O)C(C)(C)C)sc2-3)c1
0.9 | COc1ccc([N+](=O)[O-])cc1Nc1nc2c(s1)CCCCc1nc(NC(=O)C(C)(C)C)sc1-2
2.3 | COc1ccc(Cl)cc1Nc1nc2c(s1)CCCc1nc(NC(=O)C(C)(C)C)sc1-2

Source: ChEMBL document CHEMBL3352726, “Constrained bithiazoles: small molecule correctors of defective ΔF508-CFTR protein trafficking” (J Med Chem, 2014)
